From ChEMBL document CHEMBL3286105, “Design, synthesis and antifungal activity of novel triazole derivatives containing substituted 1,2,3-triazole-piperdine side chains” (2014)
≈ marks a conversion by molar mass, not a printed value.

What was measured:
Assay type in all cases: functional
Candida albicans = assay: Antifungal activity against Candida albicans assessed as growth inhibition after 24 hrs by serial dilution method
Method in brief: (§1)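 Candida strains were ATCC or clinical isolates. Compounds were dissolved in DMSO and serially diluted in growth medium. Plates were incubated at 35 °C and read at 24 h. MIC was the lowest concentration giving turbidity at […]80% inhibition relative to the growth control.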

Cryptococcus neoformans = assay: Antifungal activity against Cryptococcus neoformans assessed as growth inhibition after 72 hrs by serial dilution method
Method in brief: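 Compounds were taken up in DMSO and diluted in growth medium. Incubation was at 35 °C with MIC read at 72 h. MIC was the lowest concentration at which turbidity reached the 80% inhibition cutoff against the untreated growth control.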

Nakaseomyces glabratus = assay: Antifungal activity against Candida glabrata assessed as growth inhibition after 24 hrs by serial dilution method; method in brief: as §1
Nannizzia gypsea = assay: Antifungal activity against Microsporum gypseum assessed as growth inhibition by serial dilution method
Method in brief: (§2)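 Compounds were dissolved in DMSO and diluted in growth medium. Incubation was at 28 °C. MIC was the lowest concentration with turbidity at the 80% inhibition threshold relative to the drug-free growth control.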

Candida parapsilosis = assay: Antifungal activity against Candida parapsilosis assessed as growth inhibition after 24 hrs by serial dilution method; settings: Lodderomyces parapsilosis; method in brief: as §1
Aspergillus fumigatus = assay: Antifungal activity against Aspergillus fumigatus assessed as growth inhibition after 7 days by serial dilution method; settings: 168 h
Trichophyton rubrum = assay: Antifungal activity against Trichophyton rubrum assessed as growth inhibition by serial dilution method; method in brief: as §2

| SMILES | MIC80 (Candida albicans) | MIC80 (Cryptococcus neoformans) | MIC80 (Nakaseomyces glabratus) | MIC80 (Nannizzia gypsea) | MIC80 (Candida parapsilosis) | MIC80 (Aspergillus fumigatus) | MIC80 (Trichophyton rubrum) |
| --- | --- | --- | --- | --- | --- | --- | --- |
| OC(CN1CCC(n2cc(-c3ccccc3)nn2)CC1)(Cn1cncn1)c1ccc(F)cc1F (configuration not stated) | 0.125 µg/mL (≈ 0.269 µM) | 0.25 µg/mL (≈ 0.537 µM) | 1 µg/mL (≈ 2.15 µM) | 4 µg/mL (≈ 8.59 µM) | 1 µg/mL (≈ 2.15 µM) | > 64 µg/mL | 0.5 µg/mL (≈ 1.07 µM) |
| OCc1cn(C2CCN(CC(O)(Cn3cncn3)c3ccc(F)cc3F)CC2)nn1 (configuration not stated) | 8 µg/mL (≈ 19.1 µM) | 64 µg/mL (≈ 153 µM) | 32 µg/mL (≈ 76.3 µM) | > 64 µg/mL | > 64 µg/mL | > 64 µg/mL | > 64 µg/mL |
| CCOC(=O)c1cn(C2CCN(CC(O)(Cn3cncn3)c3ccc(F)cc3F)CC2)nn1 (configuration not stated) | 8 µg/mL (≈ 17.3 µM) | > 64 µg/mL | 32 µg/mL (≈ 69.3 µM) | > 64 µg/mL | > 64 µg/mL | > 64 µg/mL | > 64 µg/mL |
| OC(Cn1cncn1)(Cn1cncn1)c1ccc(F)cc1F [FLUCONAZOLE] | 0.25 µg/mL (≈ 0.816 µM) | 1 µg/mL (≈ 3.27 µM) | 1 µg/mL (≈ 3.27 µM) | 32 µg/mL (≈ 104 µM) | 2 µg/mL (≈ 6.53 µM) | > 64 µg/mL | 8 µg/mL (≈ 26.1 µM) |
| O=C(O)CCCc1cn(C2CCN(CC(O)(Cn3cncn3)c3ccc(F)cc3F)CC2)nn1 (configuration not stated) | 0.5 µg/mL (≈ 1.05 µM) | 4 µg/mL (≈ 8.41 µM) | 4 µg/mL (≈ 8.41 µM) | 32 µg/mL (≈ 67.3 µM) | 8 µg/mL (≈ 16.8 µM) | > 64 µg/mL | 4 µg/mL (≈ 8.41 µM) |
| OCCCc1cn(C2CCN(CC(O)(Cn3cncn3)c3ccc(F)cc3F)CC2)nn1 (configuration not stated) | 8 µg/mL (≈ 17.9 µM) | > 64 µg/mL | 16 µg/mL (≈ 35.8 µM) | > 64 µg/mL | > 64 µg/mL | > 64 µg/mL | > 64 µg/mL |
| OC(c1ccccc1)c1cn(C2CCN(CC(O)(Cn3cncn3)c3ccc(F)cc3F)CC2)nn1 (configuration not stated) | 2 µg/mL (≈ 4.04 µM) | 32 µg/mL (≈ 64.6 µM) | 8 µg/mL (≈ 16.1 µM) | > 64 µg/mL | 8 µg/mL (≈ 16.1 µM) | 16 µg/mL (≈ 32.3 µM) | 32 µg/mL (≈ 64.6 µM) |
| OC(CN1CCC(n2cc(C3CC3)nn2)CC1)(Cn1cncn1)c1ccc(F)cc1F (configuration not stated) | 0.125 µg/mL (≈ 0.291 µM) | 1 µg/mL (≈ 2.33 µM) | 0.25 µg/mL (≈ 0.582 µM) | 8 µg/mL (≈ 18.6 µM) | 1 µg/mL (≈ 2.33 µM) | 64 µg/mL (≈ 149 µM) | 2 µg/mL (≈ 4.66 µM) |
| COCc1cn(C2CCN(CC(O)(Cn3cncn3)c3ccc(F)cc3F)CC2)nn1 (configuration not stated) | 0.125 µg/mL (≈ 0.288 µM) | 0.25 µg/mL (≈ 0.577 µM) | 0.25 µg/mL (≈ 0.577 µM) | 2 µg/mL (≈ 4.61 µM) | 0.5 µg/mL (≈ 1.15 µM) | 16 µg/mL (≈ 36.9 µM) | 0.5 µg/mL (≈ 1.15 µM) |
| COc1cccc(-c2cn(C3CCN(CC(O)(Cn4cncn4)c4ccc(F)cc4F)CC3)nn2)c1 (configuration not stated) | 0.125 µg/mL (≈ 0.252 µM) | 0.125 µg/mL (≈ 0.252 µM) | 2 µg/mL (≈ 4.04 µM) | 32 µg/mL (≈ 64.6 µM) | 4 µg/mL (≈ 8.07 µM) | > 64 µg/mL | 4 µg/mL (≈ 8.07 µM) |
| CCC(C)n1ncn(-c2ccc(N3CCN(c4ccc(OCC5COC(Cn6cncn6)(c6ccc(Cl)cc6Cl)O5)cc4)CC3)cc2)c1=O (configuration not stated) [ITRACONAZOLE] | 1 µg/mL (≈ 1.42 µM) | 2 µg/mL (≈ 2.83 µM) | 1 µg/mL (≈ 1.42 µM) | 2 µg/mL (≈ 2.83 µM) | 4 µg/mL (≈ 5.67 µM) | 1 µg/mL (≈ 1.42 µM) | 0.5 µg/mL (≈ 0.709 µM) |
| OC(CN1CCC(n2cc(-c3cccnc3)nn2)CC1)(Cn1cncn1)c1ccc(F)cc1F (configuration not stated) | 0.125 µg/mL (≈ 0.268 µM) | 0.125 µg/mL (≈ 0.268 µM) | 1 µg/mL (≈ 2.14 µM) | 16 µg/mL (≈ 34.3 µM) | 1 µg/mL (≈ 2.14 µM) | 64 µg/mL (≈ 137 µM) | 4 µg/mL (≈ 8.57 µM) |
| CCc1cn(C2CCN(CC(O)(Cn3cncn3)c3ccc(F)cc3F)CC2)nn1 (configuration not stated) | 0.125 µg/mL (≈ 0.299 µM) | 1 µg/mL (≈ 2.4 µM) | 0.5 µg/mL (≈ 1.2 µM) | 8 µg/mL (≈ 19.2 µM) | 1 µg/mL (≈ 2.4 µM) | 64 µg/mL (≈ 153 µM) | 1 µg/mL (≈ 2.4 µM) |
| CN(C)c1ccc(-c2cn(C3CCN(CC(O)(Cn4cncn4)c4ccc(F)cc4F)CC3)nn2)cc1 (configuration not stated) | 0.25 µg/mL (≈ 0.492 µM) | 1 µg/mL (≈ 1.97 µM) | 2 µg/mL (≈ 3.93 µM) | 4 µg/mL (≈ 7.87 µM) | 2 µg/mL (≈ 3.93 µM) | 8 µg/mL (≈ 15.7 µM) | 2 µg/mL (≈ 3.93 µM) |
| OCCCCc1cn(C2CCN(CC(O)(Cn3cncn3)c3ccc(F)cc3F)CC2)nn1 (configuration not stated) | 4 µg/mL (≈ 8.67 µM) | 32 µg/mL (≈ 69.3 µM) | 8 µg/mL (≈ 17.3 µM) | > 64 µg/mL | 32 µg/mL (≈ 69.3 µM) | > 64 µg/mL | 64 µg/mL (≈ 139 µM) |
| OC(CN1CCC(n2cc(Cc3ccccc3)nn2)CC1)(Cn1cncn1)c1ccc(F)cc1F (configuration not stated) | 0.125 µg/mL (≈ 0.261 µM) | 0.5 µg/mL (≈ 1.04 µM) | 1 µg/mL (≈ 2.09 µM) | 4 µg/mL (≈ 8.34 µM) | 1 µg/mL (≈ 2.09 µM) | 32 µg/mL (≈ 66.7 µM) | 1 µg/mL (≈ 2.09 µM) |
| Cc1ccccc1-c1cn(C2CCN(CC(O)(Cn3cncn3)c3ccc(F)cc3F)CC2)nn1 (configuration not stated) | 0.125 µg/mL (≈ 0.261 µM) | 0.25 µg/mL (≈ 0.521 µM) | 0.5 µg/mL (≈ 1.04 µM) | 64 µg/mL (≈ 133 µM) | 0.5 µg/mL (≈ 1.04 µM) | > 64 µg/mL | 0.5 µg/mL (≈ 1.04 µM) |
| OCCc1cn(C2CCN(CC(O)(Cn3cncn3)c3ccc(F)cc3F)CC2)nn1 (configuration not stated) | 4 µg/mL (≈ 9.23 µM) | > 64 µg/mL | 16 µg/mL (≈ 36.9 µM) | > 64 µg/mL | > 64 µg/mL | > 64 µg/mL | > 64 µg/mL |
| OC(CN1CCC(n2cc(C3CCCC3)nn2)CC1)(Cn1cncn1)c1ccc(F)cc1F (configuration not stated) | 0.5 µg/mL (≈ 1.09 µM) | 8 µg/mL (≈ 17.5 µM) | 4 µg/mL (≈ 8.74 µM) | 64 µg/mL (≈ 140 µM) | 8 µg/mL (≈ 17.5 µM) | > 64 µg/mL | 16 µg/mL (≈ 35 µM) |
| CCCc1cn(C2CCN(CC(O)(Cn3cncn3)c3ccc(F)cc3F)CC2)nn1 (configuration not stated) | 0.125 µg/mL (≈ 0.29 µM) | 0.5 µg/mL (≈ 1.16 µM) | 0.25 µg/mL (≈ 0.579 µM) | 4 µg/mL (≈ 9.27 µM) | 1 µg/mL (≈ 2.32 µM) | 16 µg/mL (≈ 37.1 µM) | 1 µg/mL (≈ 2.32 µM) |
| O=C(O)c1cn(C2CCN(CC(O)(Cn3cncn3)c3ccc(F)cc3F)CC2)nn1 (configuration not stated) | 4 µg/mL (≈ 9.23 µM) | 16 µg/mL (≈ 36.9 µM) | 8 µg/mL (≈ 18.5 µM) | > 64 µg/mL | 64 µg/mL (≈ 148 µM) | > 64 µg/mL | > 64 µg/mL |
| OC(CN1CCC(n2cc(-c3ccc(OC(F)(F)F)cc3)nn2)CC1)(Cn1cncn1)c1ccc(F)cc1F (configuration not stated) | 0.0125 µg/mL (≈ 0.0227 µM) | 0.125 µg/mL (≈ 0.227 µM) | 0.5 µg/mL (≈ 0.91 µM) | 4 µg/mL (≈ 7.28 µM) | 2 µg/mL (≈ 3.64 µM) | 8 µg/mL (≈ 14.6 µM) | 0.5 µg/mL (≈ 0.91 µM) |
| CC(O)c1cn(C2CCN(CC(O)(Cn3cncn3)c3ccc(F)cc3F)CC2)nn1 (configuration not stated) | 8 µg/mL (≈ 18.5 µM) | 64 µg/mL (≈ 148 µM) | 16 µg/mL (≈ 36.9 µM) | > 64 µg/mL | > 64 µg/mL | > 64 µg/mL | > 64 µg/mL |
| COC(=O)CCCc1cn(C2CCN(CC(O)(Cn3cncn3)c3ccc(F)cc3F)CC2)nn1 (configuration not stated) | 0.25 µg/mL (≈ 0.511 µM) | 4 µg/mL (≈ 8.17 µM) | 2 µg/mL (≈ 4.09 µM) | 8 µg/mL (≈ 16.3 µM) | 4 µg/mL (≈ 8.17 µM) | 64 µg/mL (≈ 131 µM) | 4 µg/mL (≈ 8.17 µM) |
| OC(CN1CCC(n2cc(-c3ccc(Br)cc3)nn2)CC1)(Cn1cncn1)c1ccc(F)cc1F (configuration not stated) | 0.125 µg/mL (≈ 0.23 µM) | 0.125 µg/mL (≈ 0.23 µM) | 0.5 µg/mL (≈ 0.918 µM) | 2 µg/mL (≈ 3.67 µM) | 1 µg/mL (≈ 1.84 µM) | > 64 µg/mL | 0.25 µg/mL (≈ 0.459 µM) |
| CC(=O)c1ccc(-c2cn(C3CCN(CC(O)(Cn4cncn4)c4ccc(F)cc4F)CC3)nn2)cc1 (configuration not stated) | 0.0625 µg/mL (≈ 0.123 µM) | 0.125 µg/mL (≈ 0.246 µM) | 0.5 µg/mL (≈ 0.985 µM) | 2 µg/mL (≈ 3.94 µM) | 0.5 µg/mL (≈ 0.985 µM) | 64 µg/mL (≈ 126 µM) | 1 µg/mL (≈ 1.97 µM) |
